Laboratory results as given in ChEMBL document CHEMBL1141396, “Synthesis and mixed lineage kinase activity of pyrrolocarbazole and isoindolone analogs of (+)K-252a” (J Med Chem, 2007).
The source made the active and inactive calls. The rule behind the calls is not given here.

How the values were obtained:
[1] = target: T1, Mitogen-activated protein kinase kinase kinase 9 (Homo sapiens, UniProt P80192); assay: Inhibition of GST-MLK1 expressed in baculovirus
[2] = target: T2, Choline O-acetyltransferase (Rattus norvegicus) (UniProt P32738); assay: Enhancement of choline acetyltransferase activity in embryonic rat spinal cord at 300 nM
T2 sequence (whole entry): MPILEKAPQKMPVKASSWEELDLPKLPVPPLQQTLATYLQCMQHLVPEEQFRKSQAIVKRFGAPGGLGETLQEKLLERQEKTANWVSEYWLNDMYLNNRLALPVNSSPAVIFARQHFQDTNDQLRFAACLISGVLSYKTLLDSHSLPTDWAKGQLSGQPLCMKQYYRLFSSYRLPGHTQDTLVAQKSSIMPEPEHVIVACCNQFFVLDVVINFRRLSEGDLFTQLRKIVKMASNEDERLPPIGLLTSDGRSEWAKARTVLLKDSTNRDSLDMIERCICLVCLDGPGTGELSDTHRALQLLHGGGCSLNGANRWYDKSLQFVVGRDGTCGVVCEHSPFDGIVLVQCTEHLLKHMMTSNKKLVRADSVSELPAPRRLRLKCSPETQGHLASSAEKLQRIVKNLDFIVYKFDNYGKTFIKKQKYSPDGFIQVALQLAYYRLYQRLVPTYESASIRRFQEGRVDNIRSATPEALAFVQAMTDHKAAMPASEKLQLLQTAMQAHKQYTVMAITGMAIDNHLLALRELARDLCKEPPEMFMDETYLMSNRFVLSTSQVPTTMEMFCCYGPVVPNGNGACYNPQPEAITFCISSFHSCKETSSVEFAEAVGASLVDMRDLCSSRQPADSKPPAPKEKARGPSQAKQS
Outline: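 Embryonic rat spinal cord cultures; compounds at 300 nM, ChAT activity measured after 2 days in culture, expressed as percent of basal (100%). K-252a run as internal control. Mean ± standard deviation of three independent experiments.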

[3] = target: Mitogen-activated protein kinase kinase kinase 11 (Homo sapiens, UniProt Q16584); assay: Inhibition of GST-MLK3 expressed in baculovirus
[4] = target: T1, Mitogen-activated protein kinase kinase kinase 9; assay: Inhibition of MKK4 phosphorylation in MLK1 transfected CHO cells after 1 hr; assay type: functional, cell-based
Outline: (§1)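 CHO cells transfected with MLK1 plus dominant-negative MKK4 cDNA. Compound exposure 1 h, tested up to 1 µM. Phospho-MKK4 read by ELISA.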
Target sequence in this assay (P80192 whole entry): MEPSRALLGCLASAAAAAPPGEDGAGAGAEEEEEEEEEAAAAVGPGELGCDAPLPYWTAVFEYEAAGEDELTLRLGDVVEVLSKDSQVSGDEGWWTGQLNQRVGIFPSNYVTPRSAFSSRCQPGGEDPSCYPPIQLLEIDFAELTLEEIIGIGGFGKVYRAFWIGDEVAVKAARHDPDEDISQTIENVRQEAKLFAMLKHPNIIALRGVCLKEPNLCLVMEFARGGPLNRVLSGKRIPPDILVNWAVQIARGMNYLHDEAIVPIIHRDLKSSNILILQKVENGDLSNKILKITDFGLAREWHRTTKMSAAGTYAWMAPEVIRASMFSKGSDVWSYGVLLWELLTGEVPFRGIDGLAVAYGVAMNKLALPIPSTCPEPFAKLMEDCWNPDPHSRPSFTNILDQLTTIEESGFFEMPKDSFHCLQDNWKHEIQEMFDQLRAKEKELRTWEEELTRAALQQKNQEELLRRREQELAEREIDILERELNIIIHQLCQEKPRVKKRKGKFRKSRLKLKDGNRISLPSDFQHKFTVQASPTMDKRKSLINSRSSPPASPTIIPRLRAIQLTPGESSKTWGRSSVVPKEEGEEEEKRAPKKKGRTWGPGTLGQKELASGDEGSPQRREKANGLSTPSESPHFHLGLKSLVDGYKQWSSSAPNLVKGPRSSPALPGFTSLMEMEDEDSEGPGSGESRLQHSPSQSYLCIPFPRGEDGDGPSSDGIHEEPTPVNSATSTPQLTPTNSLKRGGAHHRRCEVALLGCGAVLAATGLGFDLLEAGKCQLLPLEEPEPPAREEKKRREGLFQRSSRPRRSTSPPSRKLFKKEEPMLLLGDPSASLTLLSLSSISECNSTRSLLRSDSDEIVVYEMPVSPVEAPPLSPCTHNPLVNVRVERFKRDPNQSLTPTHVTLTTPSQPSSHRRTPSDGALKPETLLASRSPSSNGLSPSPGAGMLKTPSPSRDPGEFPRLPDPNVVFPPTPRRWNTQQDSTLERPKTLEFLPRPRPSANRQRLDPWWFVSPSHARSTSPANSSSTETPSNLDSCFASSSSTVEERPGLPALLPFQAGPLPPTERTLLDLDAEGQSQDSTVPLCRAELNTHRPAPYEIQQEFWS

[5] = target: Cyclin-dependent kinase 1 (Homo sapiens) (UniProt P06493); assay: Inhibition of CDK1 at 1 uM
[6] = target: High affinity nerve growth factor receptor (Homo sapiens, UniProt P04629); assay: Inhibition of TrkA
[7] = target: Platelet-derived growth factor receptor beta (Homo sapiens) (UniProt P09619); assay: Inhibition of PDGFRbeta at 1 uM
[8] = target: Mitogen-activated protein kinase kinase kinase 10 (Homo sapiens, UniProt Q02779); assay: Inhibition of GST-MLK2
[9] = target: Vascular endothelial growth factor receptor 2 (Homo sapiens, UniProt P35968); assay: Inhibition of VEGFR2
[10] = target: Insulin receptor (Homo sapiens) (UniProt P06213); assay: Inhibition of IRKbeta at 1 uM
[11] = target: Cyclin-dependent kinase 2 (Homo sapiens) (UniProt P24941); assay: Inhibition of CDK2 at 1 uM
[12] = target: Mitogen-activated protein kinase 14 (Homo sapiens) (UniProt Q16539); assay: Inhibition of p38-alpha at 1 uM
[13] = target: Fibroblast growth factor receptor 1 (Homo sapiens) (UniProt P11362); assay: Inhibition of FGFR1 at 1 uM
[14] = target: Epidermal growth factor receptor (Homo sapiens) (UniProt P00533); assay: Inhibition of EGFR at 1 uM
[15] = target: Mitogen-activated protein kinase 8 (Homo sapiens) (UniProt P45983); assay: Inhibition of JNK1 at 1 uM
Protein kinase C (PKC) = assay: Inhibition of PKC; assay type: protein assay, Homo sapiens
[16] = target: Angiopoietin-1 receptor (Homo sapiens) (UniProt Q02763); assay: Inhibition of TIE2 at 1 uM
[17] = target: T1, Mitogen-activated protein kinase kinase kinase 9; assay: Inhibition of MKK4 phosphorylation in MLK1 transfected CHO cells at 1 uM after 1 hr; assay type: functional, cell-based; outline: as §1
Target sequence in this assay (P80192 whole entry): as above

Mitogen-activated protein kinase 14 (Homo sapiens), sequence (Q16539 whole entry): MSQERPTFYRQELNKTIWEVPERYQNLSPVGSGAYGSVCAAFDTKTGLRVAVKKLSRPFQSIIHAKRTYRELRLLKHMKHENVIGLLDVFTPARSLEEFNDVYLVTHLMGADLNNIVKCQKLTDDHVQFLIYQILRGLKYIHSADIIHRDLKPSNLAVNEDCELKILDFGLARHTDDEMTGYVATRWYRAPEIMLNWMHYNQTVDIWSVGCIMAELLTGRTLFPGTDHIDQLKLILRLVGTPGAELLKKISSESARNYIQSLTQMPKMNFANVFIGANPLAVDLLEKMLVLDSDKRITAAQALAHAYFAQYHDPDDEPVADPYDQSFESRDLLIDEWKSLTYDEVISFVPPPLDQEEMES
Angiopoietin-1 receptor (Homo sapiens), sequence (Q02763 whole entry): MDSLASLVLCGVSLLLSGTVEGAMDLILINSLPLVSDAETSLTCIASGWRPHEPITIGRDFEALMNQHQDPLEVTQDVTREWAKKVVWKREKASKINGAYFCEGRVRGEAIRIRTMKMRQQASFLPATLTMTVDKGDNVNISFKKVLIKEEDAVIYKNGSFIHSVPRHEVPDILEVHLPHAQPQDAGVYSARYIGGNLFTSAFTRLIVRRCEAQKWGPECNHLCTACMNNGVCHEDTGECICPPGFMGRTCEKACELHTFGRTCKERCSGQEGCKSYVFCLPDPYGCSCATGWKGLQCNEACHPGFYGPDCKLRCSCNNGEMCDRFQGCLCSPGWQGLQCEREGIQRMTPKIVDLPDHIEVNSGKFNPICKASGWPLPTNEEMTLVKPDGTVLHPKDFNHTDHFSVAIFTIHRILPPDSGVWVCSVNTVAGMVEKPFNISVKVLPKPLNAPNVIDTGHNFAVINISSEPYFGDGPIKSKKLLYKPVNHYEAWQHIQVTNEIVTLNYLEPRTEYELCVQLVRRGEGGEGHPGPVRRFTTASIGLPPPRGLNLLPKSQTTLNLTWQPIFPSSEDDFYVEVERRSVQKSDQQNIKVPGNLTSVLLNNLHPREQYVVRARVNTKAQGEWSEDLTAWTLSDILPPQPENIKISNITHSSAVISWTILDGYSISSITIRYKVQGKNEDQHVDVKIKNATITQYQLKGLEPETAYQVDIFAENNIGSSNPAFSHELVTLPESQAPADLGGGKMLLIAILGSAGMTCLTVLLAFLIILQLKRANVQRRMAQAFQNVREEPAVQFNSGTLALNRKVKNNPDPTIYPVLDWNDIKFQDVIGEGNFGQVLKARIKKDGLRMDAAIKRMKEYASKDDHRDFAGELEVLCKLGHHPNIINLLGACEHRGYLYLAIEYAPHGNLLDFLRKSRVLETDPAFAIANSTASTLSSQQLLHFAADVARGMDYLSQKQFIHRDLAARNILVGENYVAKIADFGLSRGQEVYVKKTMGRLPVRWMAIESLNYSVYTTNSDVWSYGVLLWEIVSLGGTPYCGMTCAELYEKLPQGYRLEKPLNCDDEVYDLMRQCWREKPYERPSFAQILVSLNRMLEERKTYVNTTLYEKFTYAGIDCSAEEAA
Insulin receptor (Homo sapiens), sequence (P06213 28-758 limits assumed): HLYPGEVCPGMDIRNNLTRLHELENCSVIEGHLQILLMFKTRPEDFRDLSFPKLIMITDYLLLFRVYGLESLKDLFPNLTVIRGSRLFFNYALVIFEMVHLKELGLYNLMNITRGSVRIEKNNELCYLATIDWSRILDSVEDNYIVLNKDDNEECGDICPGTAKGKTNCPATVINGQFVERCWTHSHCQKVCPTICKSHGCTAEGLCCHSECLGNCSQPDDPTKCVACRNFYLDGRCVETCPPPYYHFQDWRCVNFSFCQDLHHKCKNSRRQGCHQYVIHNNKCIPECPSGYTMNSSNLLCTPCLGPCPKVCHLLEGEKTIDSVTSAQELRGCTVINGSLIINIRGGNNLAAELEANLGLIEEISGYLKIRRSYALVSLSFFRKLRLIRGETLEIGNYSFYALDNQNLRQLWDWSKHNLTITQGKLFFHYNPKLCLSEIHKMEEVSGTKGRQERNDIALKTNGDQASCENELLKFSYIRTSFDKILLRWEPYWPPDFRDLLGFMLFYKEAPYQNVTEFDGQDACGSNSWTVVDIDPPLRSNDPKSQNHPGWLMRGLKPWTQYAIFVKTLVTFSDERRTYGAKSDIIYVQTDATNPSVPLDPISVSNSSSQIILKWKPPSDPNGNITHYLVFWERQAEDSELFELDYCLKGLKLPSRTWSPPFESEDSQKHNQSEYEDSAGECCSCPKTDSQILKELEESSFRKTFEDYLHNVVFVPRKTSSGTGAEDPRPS
Insulin receptor (Homo sapiens), sequence (P06213 763-1382 limits assumed): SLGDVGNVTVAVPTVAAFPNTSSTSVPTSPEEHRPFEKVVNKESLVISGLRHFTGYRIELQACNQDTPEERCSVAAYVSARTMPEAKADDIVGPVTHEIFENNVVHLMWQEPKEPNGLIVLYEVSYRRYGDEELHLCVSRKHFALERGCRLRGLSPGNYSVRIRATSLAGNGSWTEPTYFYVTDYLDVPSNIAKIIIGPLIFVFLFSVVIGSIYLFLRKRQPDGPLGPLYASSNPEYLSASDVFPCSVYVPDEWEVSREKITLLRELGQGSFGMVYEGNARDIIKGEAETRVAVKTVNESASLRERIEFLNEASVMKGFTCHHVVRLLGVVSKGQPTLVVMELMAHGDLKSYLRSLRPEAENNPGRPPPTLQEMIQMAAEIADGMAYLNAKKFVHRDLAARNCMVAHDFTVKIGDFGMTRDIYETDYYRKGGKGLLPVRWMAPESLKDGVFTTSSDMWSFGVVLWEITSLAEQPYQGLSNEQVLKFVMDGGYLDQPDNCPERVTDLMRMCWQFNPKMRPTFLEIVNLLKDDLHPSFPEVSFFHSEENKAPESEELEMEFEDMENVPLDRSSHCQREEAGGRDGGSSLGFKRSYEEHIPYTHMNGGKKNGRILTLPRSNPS
Fibroblast growth factor receptor 1 (Homo sapiens), sequence (P11362 22-822 limits assumed): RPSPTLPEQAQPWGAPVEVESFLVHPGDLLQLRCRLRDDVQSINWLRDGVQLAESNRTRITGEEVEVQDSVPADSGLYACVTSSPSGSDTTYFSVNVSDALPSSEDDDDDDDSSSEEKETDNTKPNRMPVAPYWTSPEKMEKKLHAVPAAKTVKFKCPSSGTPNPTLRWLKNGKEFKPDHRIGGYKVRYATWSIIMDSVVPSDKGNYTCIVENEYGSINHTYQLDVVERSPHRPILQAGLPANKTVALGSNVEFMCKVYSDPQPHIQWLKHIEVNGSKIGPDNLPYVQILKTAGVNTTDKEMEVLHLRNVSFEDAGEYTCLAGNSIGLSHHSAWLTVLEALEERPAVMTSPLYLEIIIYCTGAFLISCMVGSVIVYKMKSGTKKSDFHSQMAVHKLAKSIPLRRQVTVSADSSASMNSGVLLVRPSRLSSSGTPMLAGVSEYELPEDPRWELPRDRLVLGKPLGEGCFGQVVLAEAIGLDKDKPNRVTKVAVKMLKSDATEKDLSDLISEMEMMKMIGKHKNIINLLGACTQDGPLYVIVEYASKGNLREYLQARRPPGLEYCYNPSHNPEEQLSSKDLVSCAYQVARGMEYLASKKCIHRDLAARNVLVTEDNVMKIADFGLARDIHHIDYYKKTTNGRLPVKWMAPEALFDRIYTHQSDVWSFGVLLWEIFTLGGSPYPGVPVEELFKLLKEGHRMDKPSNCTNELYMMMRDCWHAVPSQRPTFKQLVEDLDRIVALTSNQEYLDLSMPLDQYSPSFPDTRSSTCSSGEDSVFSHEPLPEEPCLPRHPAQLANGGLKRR

Compound: O=C1NC(=O)c2c1c1c(c3c2-c2ccccc2C3)Cc2ccccc2-1
- IC50 [1]: > 300 nM
- Activity [2]: inactive
- IC50 [3]: > 300 nM

Compound: O=C1NCc2c1c1c(c3[nH]c4ccccc4c23)-c2ccccc2C1
- Activity [1]: inactive
- Activity [3]: inactive

Compound: O=C1NC(=O)c2c1c1c3ccccc3sc1c1sc3ccccc3c21
- IC50 [1]: > 300 nM
- IC50 [3]: > 300 nM

Compound: O=C1NCc2c1c1c3ccccc3[nH]c1c1[nH]c3ccccc3c21 [STAUROSPORINONE]
- IC50 [1]: 138 nM
- IC50 [3]: 49 nM

Compound: O=C1NCc2c1c1c3ccccc3oc1c1[nH]c3ccccc3c21
- IC50 [1]: > 10000 nM
- Activity [2]: inactive
- IC50 [3]: 1110 nM

Compound: O=C1NCc2c3c(c4[nH]c5ccccc5c4c21)CCc1ccccc1-3
- IC50 [4]: 274 nM
- inhibition [5]: < 30%
- IC50 [6]: > 1000 nM
- IC50 [1]: 46 nM
- inhibition [7]: < 30%
- Activity [2]: 171%
- IC50 [8]: 3450 nM
- IC50 [9]: > 300 nM
- inhibition [10]: < 30%
- inhibition [11]: < 30%
- IC50 [3]: 22 nM
- inhibition [12]: < 30%
- inhibition [13]: < 30%
- inhibition [14]: < 30%
- inhibition [15]: < 30%
- IC50 (Protein kinase C (PKC)): 205 nM
- inhibition [16]: < 30%

Compound: O=C1NC(=O)c2c1c1c(c3sc4ccccc4c23)Cc2ccccc2-1
- IC50 [1]: > 300 nM
- IC50 [3]: > 300 nM

Compound: O=C1NCc2c1c1c(c3sc4ccccc4c23)Cc2ccccc2-1
- IC50 [1]: 482 nM
- IC50 [3]: 157 nM

Compound: O=C1NC(=O)c2c1c1c3ccccc3[nH]c1c1oc3ccccc3c21
- IC50 [1]: > 300 nM
- Activity [2]: inactive
- IC50 [3]: > 300 nM

Compound: O=C1NCc2c3c(c4[nH]c5ccccc5c4c21)Cc1ccccc1-3
- Inhibition [17]: 22%
- inhibition [5]: < 30%
- IC50 [1]: 167 nM
- inhibition [7]: < 30%
- Activity [2]: 155%
- IC50 [8]: 2660 nM
- inhibition [10]: < 30%
- inhibition [11]: < 30%
- IC50 [3]: 87 nM
- inhibition [12]: < 30%
- inhibition [13]: < 30%
- inhibition [14]: < 30%
- inhibition [15]: < 30%
- IC50 (Protein kinase C (PKC)): > 1000 nM
- inhibition [16]: < 30%

Compound: O=C1NC(=O)c2c1c1c3ccccc3[nH]c1c1sc3ccccc3c21
- IC50 [1]: 68 nM
- IC50 [3]: 58 nM

Compound: O=C1NCc2c1c1c3ccccc3sc1c1sc3ccccc3c21
- IC50 [1]: > 10000 nM
- Activity [2]: inactive
- IC50 [3]: > 10000 nM

Compound: O=C1NCc2c1c1c(c3[nH]c4ccccc4c23)Cc2ccccc2-1
- Inhibition [17]: 19%
- inhibition [5]: < 30%
- IC50 [1]: 69 nM
- inhibition [7]: < 30%
- Activity [2]: 152%
- IC50 [8]: 364 nM
- inhibition [10]: < 30%
- inhibition [11]: < 30%
- IC50 [3]: 40 nM
- inhibition [12]: < 30%
- inhibition [13]: < 30%
- inhibition [14]: < 30%
- inhibition [15]: < 30%
- IC50 (Protein kinase C (PKC)): 1196 nM
- inhibition [16]: < 30%

Compound: O=C1NC(=O)c2c1c1c3ccccc3ccc1c1[nH]c3ccccc3c21
- IC50 [1]: 300 nM
- IC50 [3]: 300 nM

Compound: O=C1NCc2c1c1c3ccccc3[nH]c1c1sc3ccccc3c21
- IC50 [1]: 1800 nM
- IC50 [3]: 171 nM

Compound: O=C1NC(=O)c2c1c1c(c3[nH]c4ccccc4c23)CCc2ccccc2-1
- IC50 [4]: 90 nM
- inhibition [5]: < 30%
- IC50 [6]: > 1000 nM
- IC50 [1]: 22 nM
- inhibition [7]: < 30%
- Activity [2]: 178%
- IC50 [8]: 339 nM
- IC50 [9]: > 300 nM
- inhibition [10]: < 30%
- inhibition [11]: < 30%
- IC50 [3]: 12 nM
- inhibition [12]: < 30%
- inhibition [13]: < 30%
- inhibition [14]: < 30%
- inhibition [15]: < 30%
- IC50 (Protein kinase C (PKC)): 83 nM
- inhibition [16]: < 30%

Compound: O=C1NCc2c1c1c3ccccc3sc1c1[nH]c3ccccc3c21
- Inhibition [17]: 3%
- inhibition [5]: < 30%
- IC50 [6]: 88 nM
- IC50 [1]: 111 nM
- inhibition [7]: < 30%
- Activity [2]: 138%
- IC50 [8]: 2090 nM
- IC50 [9]: > 300 nM
- inhibition [10]: < 30%
- inhibition [11]: < 30%
- IC50 [3]: 26 nM
- inhibition [12]: < 30%
- inhibition [13]: < 30%
- inhibition [14]: < 30%
- inhibition [15]: < 30%
- IC50 (Protein kinase C (PKC)): > 1000 nM
- inhibition [16]: < 30%

Compound: COC(=O)[C@]1(O)C[C@@H]2O[C@@]1(C)n1c3ccccc3c3c4c(c5c6ccccc6n2c5c31)C(=O)NC4
- IC50 [8]: 45 nM

Compound: O=C1NC(=O)c2c1c1c(c3[nH]c4ccccc4c23)Cc2ccccc2-1
- IC50 [1]: > 300 nM
- IC50 [3]: > 300 nM

Compound: O=C1NCc2c3c(c4[nH]c5ccccc5c4c21)-c1ccccc1C3
- Activity [1]: inactive
- Activity [3]: inactive

Compound: O=C1NCc2c3c(c4sc5ccccc5c4c21)Cc1ccccc1-3
- IC50 [1]: 615 nM
- IC50 [3]: 110 nM

Compound: O=C1NCc2c1c1c(c3c2-c2ccccc2C3)Cc2ccccc2-1
- IC50 [1]: 1410 nM
- IC50 [3]: 277 nM

Compound: O=C1NCc2c1c1c3ccccc3[nH]c1c1oc3ccccc3c21
- IC50 [1]: 308 nM
- Activity [2]: inactive
- IC50 [3]: 270 nM
